The source made the active and inactive calls.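 The calls were made as follows, unless noted: active = inhibition above 20% together with a positive visual image hit; inconclusive = visual image hit but inhibition not above 20%; inactive = no visual image hit.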
Key:
[1] = inhibitors of TNFa-induced NFkB p65 translocation, primary screen, imaging, HUVEC, MLSMR starter and 10KST1 sets (AID 438); conditions: HUVEC TNFa-induced p65 nuclear translocation; cell count: measured here: nuclei count (cytotoxicity indicator), at 2.08 µM; inhibition: at 2 µM, stronger effect = higher value, 0% TNFa-plus-vehicle, 100% no-TNFa wells;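 also: compound added about 3h40 before a 20 min TNFalpha stimulation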;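 as to inhibition: signal is the nuclear over cytoplasmic p65 intensity ratio per well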
[2] = endothelial E-selectin expression blockers – imaging, HUVEC, immunofluorescence, MLSMR starter and 10KST1 sets, primary screen (AID 487;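 active = visually confirmed hit in the image check and inhibition above 20%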;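 as to inhibition: signal is fraction of cell area covered by stained E-selectin grains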;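 as to nuclei count: 100% = median nuclei count of all wells on the same plate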); conditions: HUVEC TNFalpha-induced E-selectin immunofluorescence imaging, at 2 µM; inhibition: stronger effect = higher value; nuclei count: measured here: cell number, toxicity
[3] = Primary imaging screen for DUSP6 inhibitors that restore phospho-Erk in transfected HeLa cells, chemical complementation (AID 609;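 active = compounds giving at least 50% inhibition in the cell-based MKP-3 phosphatase rescue imaging test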;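 as to inhibition: phospho-Erk level distribution per well compared with pooled transfected vehicle control wells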); conditions: HeLa MKP-3 transfected, phospho-Erk imaging KS statistic, at 10 µM, cells stimulated with TPA for 15 min
[4] = biological target: Dual specificity protein phosphatase 6 (Homo sapiens) (UniProt Q16828); test: as above; conditions: HeLa MKP-3 transfected, phospho-Erk imaging KS statistic; at 10 µM; stronger effect = higher value; cells stimulated with TPA for 15 min
Chain of Dual specificity protein phosphatase 6 (Homo sapiens) (Q16828 whole entry, looked up): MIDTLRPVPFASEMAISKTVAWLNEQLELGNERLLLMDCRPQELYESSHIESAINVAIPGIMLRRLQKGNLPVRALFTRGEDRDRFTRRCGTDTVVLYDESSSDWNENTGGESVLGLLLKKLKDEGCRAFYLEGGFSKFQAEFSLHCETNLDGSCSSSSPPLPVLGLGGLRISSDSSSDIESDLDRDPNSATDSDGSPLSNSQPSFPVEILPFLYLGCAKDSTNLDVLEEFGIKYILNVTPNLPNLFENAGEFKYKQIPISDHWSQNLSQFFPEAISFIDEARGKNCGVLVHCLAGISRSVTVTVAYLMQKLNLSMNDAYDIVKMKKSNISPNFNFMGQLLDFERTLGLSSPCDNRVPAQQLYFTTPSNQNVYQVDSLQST

[5] = biological target: Voltage-gated potassium channel subunit beta-2 (Rattus norvegicus) (UniProt P62483); test: inhibitors of rat Kvbeta2 reductase activity – biochemical, NADPH fluorescence, primary screen (AID 622;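 active = fluorescence slope higher than the sample average by over 3 SD, cut at about -0.22 in these data, passing the limit was not always enough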;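 also: slope of raw intensity against log time taken from 70 to 1610 s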); conditions: recombinant KvBeta, 4-cyanobenzaldehyde reduction, at 10 µM, stronger effect = higher value
Chain of Voltage-gated potassium channel subunit beta-2 (Rattus norvegicus) (P62483 whole entry, looked up): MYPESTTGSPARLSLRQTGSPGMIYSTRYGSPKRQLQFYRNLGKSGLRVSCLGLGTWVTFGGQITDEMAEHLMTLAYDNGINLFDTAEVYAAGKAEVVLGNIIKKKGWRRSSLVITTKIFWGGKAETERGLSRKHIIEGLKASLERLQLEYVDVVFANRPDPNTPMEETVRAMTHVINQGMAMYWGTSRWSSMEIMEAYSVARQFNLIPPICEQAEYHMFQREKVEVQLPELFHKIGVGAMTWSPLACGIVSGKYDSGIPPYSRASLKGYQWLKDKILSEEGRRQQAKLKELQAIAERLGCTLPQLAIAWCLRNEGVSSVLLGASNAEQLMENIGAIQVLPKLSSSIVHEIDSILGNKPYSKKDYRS

[6] = biological target: Voltage-gated potassium channel subunit beta-2 (Rattus norvegicus) (UniProt P62483); test: enhancers of rat Kvbeta2 NADPH turnover – biochemical, NADPH fluorescence, primary screen (AID 623;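 active = NADPH fluorescence slope more negative than the mean of all samples by about 3 SD, 99.7% confidence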;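 also: fluorescence intensity change per second fitted from 20 to 320 s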); conditions: Recombinant KvBeta, NADPH fluorescence decrease slope, 10 min; at 10 µM; stronger effect = lower value
[7] = biological target: Muscarinic acetylcholine receptor M4 (Homo sapiens) (UniProt P08173); test: M4-linked GIRK flux change, two-sided – cell-based, HEK293 M4/GIRK, thallium flux, BTC-AM, M4 allosteric agonist project, primary screen (AID 625;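 active = fluorescence slope after compound addition differing from the mean of all tested samples at 99.7% confidence, mostly higher but some lower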;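 also: thallium influx through GIRK channels coupled to M4 in HEK293 cells with BTC-AM dye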); conditions: at 10 µM, actives lie on both sides
Chain of Muscarinic acetylcholine receptor M4 (Homo sapiens) (P08173 whole entry, looked up): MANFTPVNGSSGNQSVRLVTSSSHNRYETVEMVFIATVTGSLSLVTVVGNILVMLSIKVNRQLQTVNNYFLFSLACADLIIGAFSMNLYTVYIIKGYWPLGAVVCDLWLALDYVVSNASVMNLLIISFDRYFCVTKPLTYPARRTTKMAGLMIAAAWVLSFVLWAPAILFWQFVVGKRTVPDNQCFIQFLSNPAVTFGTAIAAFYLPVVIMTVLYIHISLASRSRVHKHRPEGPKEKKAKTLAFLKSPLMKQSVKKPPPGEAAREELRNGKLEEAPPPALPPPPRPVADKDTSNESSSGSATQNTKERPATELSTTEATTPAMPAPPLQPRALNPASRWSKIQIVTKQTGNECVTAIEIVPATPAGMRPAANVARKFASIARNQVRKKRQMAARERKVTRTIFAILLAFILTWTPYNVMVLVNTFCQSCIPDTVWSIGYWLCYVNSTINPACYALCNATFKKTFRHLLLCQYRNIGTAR
How it was run: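 System: HEK293 cells with M4 receptor and GIRK channels | Incubation: Cells overnight at 37 °C, BTC-AM loading 1 h, reads 2 min total | Technique: Kinetic BTC-AM fluorescence sampled at 1 Hz, 10 s pre-addition baseline | Measure: Post-addition slope, 15–24 s, of baseline-normalized fluorescence | Control set: Carbachol positive, DMSO negative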

[8] = inhibitors of larval lipid processing in zebrafish, primary screen, whole organism, PED6 fluorescence, gall bladder and intestine (AID 686;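 active = a full or partial loss of lipid-probe fluorescence in the fish gall bladder, intestine or both, judged by eye; inactive = no fluorescence loss, or compound toxic to the fish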;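 also: larvae 5 to 7 days old with five fish per well; signal comes from phospholipase A2 cleavage of quenched PED6 carried via bile; overnight exposure to compound and PED6 before scoring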); conditions: Zebrafish larvae PED6 lipid processing, fluorescence scoring; screened at 20 µM (by protocol)
How it was run: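 Test system – live zebrafish larvae aged 5-7 days, whole organism · Buffer or medium – E3 fish medium · Reagent – quenched phospholipase substrate PED6, 100 nM final, ingested by larvae · Doses – 20 µM single dose · Incubation – overnight compound and PED6 incubation · Technique – visual fluorescence microscopy scoring of gall bladder, gut · Read-out basis – visual per-well fluorescence inhibition score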

[9] = loss of swimming-algae plug formation – whole organism, Chlamydomonas reinhardtii, WT vs cilia-less mutant, absorbance, 96-well, primary screen (AID 463189;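 active = inhibition at or above 50% relative to wild type and mutant plate controls; inactive = inhibition below 50%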;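 also: 0% = wild type cc124 cells in DMSO and 100% = ciliumless bld1 mutant cells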); conditions: Chlamydomonas reinhardtii gravitaxis, OD600 absorbance, 2 days; at 10 µM; stronger effect = higher value
[10] = measured here: cell density z-score
[11] = measured here: nuclear c-Myc green intensity z-score
[12] = measured here: nuclear pErk red intensity z-score, stronger effect = higher value

Row | Structure (SMILES) | cell count [1] | inhibition [1] | inhibition [2] | nuclei count [2] | z-score [3, 10] | z-score [3, 11] | z-score [3, 12] | inhibition [4] | fluorescence slope [5] | NADPH fluorescence slope [6] | fluorescence slope [7] | outcome [8] | inhibition [9]
1 | Cc1ccc(OCC(=O)N(C)CCc2ccccn2)cc1 | 475 | -5.5% (inactive) | -175% (inactive) | 159% | -0.678 | -1.49 | 1.57 | -2.29% (inactive) | -0.433 (inactive) | -5.2e-05 (inactive) | 0.00557 (inactive) | inactive | 7.87% (inactive)
2 | CC(C)COc1ccc(C(=O)NC(CC(C)C)C(=O)O)cc1 (centres undefined) | 649 | 9.2% (inactive) | -19.5% (inactive) | 84.1% | -0.492 | 0.0237 | 0.136 | -13.3% (inactive) | -0.484 (inactive) | -4.8e-05 (inactive) | 0.00574 (inactive) | inactive | 25.1% (inactive)
3 | CN1CC2(C)CN(C(c3ccccc3)c3ccccc3)CC(C)(C1)C2O (centres undefined) | 529 | -8.9% (inactive) | -136% (inactive) | 154% | 1.6 | -0.0767 | -1.37 | 3.42% (inactive) | -0.479 (inactive) | -8.8e-05 (inactive) | 0.00415 (inactive) | inactive | -0.999% (inactive)
4 | COc1ccc(-c2nc3c(Br)c(N)c(Br)cc3o2)cc1 | 497 | -7.6% (inactive) | -77.2% (inactive) | 140% | 0.844 | -1.44 | 0.173 | -1.98% (inactive) | -0.404 (inactive) | -2.1e-05 (inactive) | 0.0064 (inactive) | inactive | 14.6% (inactive)
5 | CCCCc1nc(N2CCOCC2)c(C#N)c2c1COC(C)(C)C2 | 530 | -4.2% (inactive) | -202% (inactive) | 149% | 1.13 | -0.937 | -0.238 | 15.4% (inactive) | -0.458 (inactive) | -6.7e-05 (inactive) | 0.00404 (inactive) | inactive | 1.03% (inactive)
6 | O=C1C(=O)N(Cc2cccnc2)C(c2ccccn2)/C1=C(/O)c1ccccc1 (centres undefined) | 620 | -5.9% (inactive) | -74.4% (inactive) | 158% | -0.531 | 0.731 | -0.436 | -8.95% (inactive) | -0.503 (inactive) | -6.6e-05 (inactive) | 0.00562 (inactive) | inactive | 6.67% (inactive)
7 | Cc1nc(NCCO)c(C#N)c2c1COC(C)(C)C2 | 538 | -2.6% (inactive) | -147% (inactive) | 132% | -0.0329 | 1.94 | -1.24 | 15.4% (inactive) | -0.464 (inactive) | -3.6e-05 (inactive) | 0.0044 (inactive) | inactive | 5.51% (inactive)
8 | O=S(=O)(N[C@@H]1C[C@H]2CC[C@@H]1C2)c1cccs1 | 433 | -8.9% (inactive) | -51.9% (inactive) | 155% | 1.4 | -0.527 | -0.281 | 9.37% (inactive) | -0.458 (inactive) | -3.1e-05 (inactive) | 0.00569 (inactive) | inactive | -1.87% (inactive)
9 | OCCN=C(c1ccccc1)C12CN3CN(CN(C3)C1)C2 | 568 | -5.7% (inactive) | -133% (inactive) | 150% | 0.238 | -2.23 | 0.262 | 15.4% (inactive) | -0.48 (inactive) | -2.2e-05 (inactive) | 0.0051 (inactive) | inactive | 7.41% (inactive)
10 | CCN(CC)Cc1c(O)ccc2c(C)c(CC(=O)OC)c(=O)oc12 | 660 | -1.4% (inactive) | 1.9% (inactive) | 145% | 0.613 | -0.319 | -0.573 | 2.71% (inactive) | -0.0165 (inactive) | -6.9e-06 (inactive) | 0.00599 (inactive) | inactive | 5.82% (inactive)
11 | C=C(C)CC1N(c2cccc(OC)c2)C(=O)[C@@H]2C(C(=O)O)[C@H]3C=C[C@@]12O3 (some centres undefined) | 628 | -15.4% (inactive) | 51.9% (inactive) | 182% | -0.541 | 1.19 | 1.46 | -7.28% (inactive) | -0.49 (inactive) | -7.9e-05 (inactive) | 0.00494 (inactive) | inactive | -0.618% (inactive)
12 | CC1(C)Cc2[nH]c(=S)c(C#N)cc2CO1 | 531 | -11.7% (inactive) | -90.9% (inactive) | 118% | 0.165 | 0.751 | -0.483 | -5.81% (inactive) | -0.459 (inactive) | -0.000113 (inactive) | 0.0062 (inactive) | inactive | -14% (inactive)
13 | CCOc1ccc2nc(NC(NC(=O)CC)(C(=O)OC)C(F)(F)F)sc2c1 (centres undefined) | 362 | -7% (inactive) | -214% (inactive) | 195% | -0.714 | 0.587 | 0.266 | 3.42% (inactive) | -0.424 (inactive) | -8.8e-05 (inactive) | 0.00487 (inactive) | inactive | -2.07% (inactive)
